Assay results as given in ChEMBL document CHEMBL1153097, “Synthesis and biological evaluation of a novel series of pyrazole chalcones as anti-inflammatory, antioxidant and antimicrobial agents” (Bioorg Med Chem, 2009).
The source made the active and inactive calls. The rule behind the calls is not given here.

How the values were obtained:
[1] = test system: Aspergillus niger; assay: Antimicrobial activity against Aspergillus niger MTCC 1781 at 250 ug/ml after 48 hrs by agar diffusion method; format: functional; settings: MTCC 1781, 48 h, read-out: IZ
Outline: (§1)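 Agar diffusion on Sabouraud's dextrose agar. Plates were spread with 0.1 mL of fungal spore suspension in sterile distilled water, adjusted to 10⁶ cfu/mL. Duplicate plates were incubated 48 h at 28 °C, and the zone of inhibition was measured in mm.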

[2] = test system: Bacillus subtilis; assay: Antimicrobial activity against Bacillus subtilis MTCC 1789 at 100 ug/ml after 24 hrs by agar diffusion method; format: functional; settings: MTCC 1789, 24 h, read-out: IZ
Outline: (§2)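 Agar diffusion on Mueller Hinton agar. Plates were seeded with 0.1 mL of bacterial suspension at 10⁵ cfu/mL in 0.85% sterile saline. Duplicate plates were incubated 24 h at 37 °C, and the zone of inhibition was measured in mm.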

[3] = test system: Escherichia coli; assay: Antimicrobial activity against Escherichia coli MTCC 1650 at 100 ug/ml after 24 hrs by agar diffusion method; format: functional; settings: MTCC 1650, 24 h, read-out: IZ; outline: as §2
[4] = test system: Staphylococcus aureus; assay: Antimicrobial activity against Staphylococcus aureus MTCC 96 at 100 ug/ml after 24 hrs by agar diffusion method; format: functional; settings: MTCC 96, 24 h, read-out: IZ; outline: as §2
[5] = test system: Radical scavenging activity; assay: Antioxidant activity assessed as DPPH radical scavenging activity; format: functional; design: concentration or dose not given beside the values
[6] = test system: THP-1; assay: Cytotoxicity against human THP1 cells assessed as CCK8 […] at 10 uM after 24 hrs […]; format: cell-based; settings: thp-1, 24 h
Outline: (§3)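 Cytotoxicity was read with CCK-8 in the same wells as the cytokine assay. PMA-differentiated THP-1 cells were exposed to compound in 0.5% DMSO for 30 min at 37 °C, then stimulated with LPS and incubated further at 37 °C.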

[7] = test system: THP-1; assay: Antiinflammatory activity in human THP1 cells assessed as inhibition of LPS-induced IL6 release at 10 uM after 24 hrs by ELISA; format: functional; settings: THP-1, 24 h
Outline: (§4)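 PMA-differentiated THP-1 cells in RPMI 1640 with 10% FBS, penicillin and streptomycin. Test compound in 0.5% DMSO added 30 min at 37 °C before E. coli 0127:B8 LPS, then further incubation at 37 °C. Supernatant TNF-α and IL-6 measured by ELISA. Percent inhibition calculated against control.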

[8] = test system: THP-1; assay: Antiinflammatory activity in human THP1 cells assessed as inhibition of LPS-induced TNFalpha release at 10 uM after 24 hrs by ELISA; format: functional; settings: THP-1, 24 h; outline: as §4
[9] = test system: Aspergillus flavus; assay: Antimicrobial activity against Aspergillus flavus MTCC 2501 at 250 ug/ml after 48 hrs by agar diffusion method; format: functional; settings: MTCC 2501, 48 h, read-out: IZ; outline: as §1
[10] = test system: Trichoderma viride; assay: Antimicrobial activity against Trichoderma viride MTCC 167 at 250 ug/ml after 48 hrs by agar diffusion method; format: functional; settings: MTCC 167, 48 h, read-out: IZ; outline: as §1
[11] = test system: Proteus vulgaris; assay: Antimicrobial activity against Proteus vulgaris MTCC 1771 at 100 ug/ml after 24 hrs by agar diffusion method; format: functional; settings: MTCC 1771, 24 h, read-out: IZ; outline: as §2
[12] = test system: Klebsiella pneumoniae; assay: Antimicrobial activity against Klebsiella pneumoniae NCIM 2957 at 100 ug/ml after 24 hrs by agar diffusion method; format: functional; settings: for zone of inhibition at 100 µg/mL: NCIM 2957, 24 h, read-out: IZ; outline: as §2
[13] = test system: Aspergillus niger; assay: Antimicrobial activity against Aspergillus niger MTCC 1781 at 30 ug/ml after 48 hrs by agar diffusion method; format: functional, organism-based
Outline: (§5)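 Fungal spore suspensions in sterile distilled water adjusted to 10⁶ cfu/mL; 0.1 mL spread on Sabouraud's dextrose agar plates. Duplicate plates incubated 48 h at 28 ± 0.2 °C. Activity read as zone of inhibition in mm.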

[14] = test system: Trichoderma viride; assay: Antimicrobial activity against Trichoderma viride MTCC 167 at 30 ug/ml after 48 hrs by agar diffusion method; format: functional, organism-based; outline: as §5
[15] = test system: Aspergillus flavus; assay: Antimicrobial activity against Aspergillus flavus MTCC 2501 at 30 ug/ml after 48 hrs by agar diffusion method; format: functional, organism-based; outline: as §5
[16] = test system: THP-1; assay: Antiinflammatory activity in human THP1 cells assessed as inhibition of LPS-induced IL6 release at 1 uM/mL after 24 hrs by ELISA; format: functional; settings: THP-1, 24 h; outline: as §4
[17] = Cytotoxicity against human THP1 cells assessed as CCK8 […] at 1 uM/mL after 24 hrs […]; format: cell-based; settings: THP-1 cells; outline: as §3
[18] = test system: THP-1; assay: Antiinflammatory activity in human THP1 cells assessed as inhibition of LPS-induced TNFalpha release at 1 uM/mL after 24 hrs by ELISA; format: functional; settings: THP-1, 24 h; outline: as §4
[19] = test system: Klebsiella pneumoniae; assay: Antimicrobial activity against Klebsiella pneumoniae NCIM 2957 at 10 ug/ml after 24 hrs by agar diffusion method; format: functional; settings: NCIM 2957, 24 h, read-out: IZ; outline: as §2
[20] = test system: Proteus vulgaris; assay: Antimicrobial activity against Proteus vulgaris MTCC 1771 at 10 ug/ml after 24 hrs by agar diffusion method; format: functional; settings: MTCC 1771, 24 h, read-out: IZ; outline: as §2
[21] = test system: Staphylococcus aureus; assay: Antimicrobial activity against Staphylococcus aureus MTCC 96 at 10 ug/ml after 24 hrs by agar diffusion method; format: functional; settings: MTCC 96, 24 h, read-out: IZ
Outline: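 Mueller Hinton agar seeded with 0.1 mL of bacterial suspension in sterile 0.85% saline at 10⁵ cfu/mL. Duplicate plates incubated 24 h at 37 ± 0.5 °C. Activity read as zone of inhibition in mm.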

Compound	zone of inhibition at 250 µg/mL [1]	zone of inhibition at 100 µg/mL [2]	zone of inhibition at 100 µg/mL [3]	zone of inhibition at 100 µg/mL [4]	Activity [5]	Activity [6]	inhibition at 10 µM [7]	inhibition at 10 µM [8]	zone of inhibition at 250 µg/mL [9]	zone of inhibition at 250 µg/mL [10]	other results
COc1ccc(C(=O)/C=C/c2cn(-c3ccccc3)nc2-c2ccc(Cl)cc2)c(OC)c1	11 mm	13 mm	11 mm	11 mm	18.7%	11.488%	2.71%	1.13%	10 mm	13 mm	zone of inhibition at 100 µg/mL [11]: 12 mm
COc1ccc(O)c(C(C)(C)C)c1.COc1ccc(O)cc1C(C)(C)C	–	–	–	–	66.8%	–	–	–	–	–	–
COc1ccc(C(=O)/C=C/c2cn(-c3ccccc3)nc2-c2ccc(F)cc2)c(OC)c1	13 mm	14 mm	12 mm	15 mm	26.7%	0%	0%	0%	12 mm	14 mm	zone of inhibition at 100 µg/mL [11]: 10 mm
COc1ccc(C(=O)/C=C/c2cn(-c3ccccc3)nc2-c2cccc(Cl)c2)c(OC)c1	9 mm	8 mm	9 mm	6 mm	29.7%	0%	67.5%	0%	10 mm	11 mm	inhibition zone (IZ) [12]: Active; zone of inhibition at 100 µg/mL [11]: 8 mm
COc1ccc(C(=O)/C=C/c2cn(-c3ccccc3)nc2-c2ccccc2)c(OC)c1	12 mm	10 mm	10 mm	8 mm	31.8%	0%	64.7%	0%	15 mm	14 mm	–
NYSTATIN	–	–	–	–	–	–	–	–	–	–	inhibition zone (IZ) [13]: 11 mm; inhibition zone (IZ) [14]: 12 mm; inhibition zone (IZ) [15]: 11 mm
COc1ccc(C(=O)/C=C/c2cn(-c3ccccc3)nc2-c2ccc(OC)cc2OC)c(OC)c1	12 mm	6 mm	10 mm	7 mm	30.3%	2.5107%	37.9%	0%	13 mm	14 mm	zone of inhibition at 100 µg/mL [12]: 8 mm
COc1ccc(C(=O)/C=C/c2cn(-c3ccccc3)nc2-c2ccccc2Cl)c(OC)c1	11 mm	7 mm	12 mm	8 mm	13.8%	0%	14.5%	0%	9 mm	12 mm	–
C[C@@H]1C[C@H]2[C@@H]3CCC4=CC(=O)C=C[C@]4(C)[C@@]3(F)[C@@H](O)C[C@]2(C)[C@@]1(O)C(=O)CO [DEXAMETHASONE]	–	–	–	–	–	–	–	–	–	–	inhibition at 1 µM [16]: 90%; inhibition at 24 h, 1 µM [17]: 0%; inhibition at 1 µM [18]: 69%
COc1ccc(C(=O)/C=C/c2cn(-c3ccccc3)nc2-c2ccc(C)cc2)c(OC)c1	14 mm	8 mm	11 mm	9 mm	13.5%	0%	0%	0%	12 mm	15 mm	zone of inhibition at 100 µg/mL [12]: 12 mm
COc1ccc(-c2nn(-c3ccccc3)cc2/C=C/C(=O)c2ccc(OC)cc2OC)cc1	15 mm	10 mm	8 mm	11 mm	34.6%	0%	38.2%	0%	14 mm	16 mm	inhibition zone (IZ) [12]: Active; zone of inhibition at 100 µg/mL [11]: 7 mm
CN(C)[C@@H]1C(O)=C(C(N)=O)C(=O)[C@@]2(O)C(O)=C3C(=O)c4c(O)cccc4[C@@](C)(O)[C@H]3C[C@@H]12 [TETRACYCLINE]	–	–	–	–	–	–	–	–	–	–	zone of inhibition at 10 µg/mL [19]: 32 mm; zone of inhibition at 10 µg/mL [20]: 20 mm; zone of inhibition at 10 µg/mL [21]: 17 mm
COc1ccc(C(=O)/C=C/c2cn(-c3ccccc3)nc2-c2ccc(Cl)cc2Cl)c(OC)c1	8 mm	9 mm	11 mm	10 mm	18.2%	0%	40.8%	0%	10 mm	10 mm	–
COc1ccc(C(=O)/C=C/c2cn(-c3ccccc3)nc2-c2ccc(Br)cc2)c(OC)c1	11 mm	7 mm	9 mm	8 mm	17.2%	0%	11.3%	1.81%	13 mm	13 mm	zone of inhibition at 100 µg/mL [12]: 10 mm
